Activity calls are given as the source filed them. No cut-off for these calls is given here.
Key:
MDCK [1] = test: Apparent permeability from basolateral to apical side in MDCK cells expressing MDR-1 at 10 uM after 90 mins by LC-MS/MS analysis; format: ADME, cell-based, Canis lupus familiaris; settings: dog, 1.5 h
Method in brief: (§1)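 MDCK-MDR1 (Pgp-expressing) monolayers were used 3–4 days post-seeding, only if TEER exceeded 1000 Ω·cm² before and after the run. Compound starting concentration was 10 μM. Transport was measured A→B and B→A over 90 min and quantified by LC/MS/MS. Apparent permeabilities gave the efflux ratio.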

BT-474 = test: Cytotoxicity against human BT474 cells after 96 hrs by trypan blue exclusion assay; format: functional; settings: BT-474, 96 h
Method in brief: (§2)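 Cells were grown in DMEM or RPMI with 10% FBS and plated at 2.5×10⁴ cells/well in 12-well dishes. Compounds were added 24 h later at various concentrations. After 96 h, viable cells were counted by trypan blue exclusion from duplicate wells. Results are the mean of two independent experiments.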

Mus musculus [2] = test: Toxicity in NCR-nu/nu mouse assessed as reduction in body weight at 20 mg/kg, ip treated 3 times a week for 2 weeks measured on alternate days for 14 days; format: organism-based; set-up: dose 20 mg/kg, route intraperitoneal; settings: in vivo, 336 h
Method in brief: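 Female athymic NCr-nu/nu mice bearing subcutaneous BT20 hind-leg tumors (~100–150 mm³) were given 20 mg/kg IP in DMSO (0.1 mL), 3 times a week for 2 weeks (N=8; vehicle N=7).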

Liver [3] = test: Metabolic stability in human liver S9 fraction assessed as compound remaining at 10 uM after 1 hr by LC-MS/MS analysis; format: ADME, subcellular; settings: s9, 1 h
Method in brief: (§3)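 Compound at 10 μM was incubated with rat, dog or human liver S9 fraction (1 mg/mL) for 0, 30 and 60 min. Parent remaining at 1 h was quantified by LC-MS/MS.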

Tubulin (Sus scrofa) = Tubulin (Sus scrofa) (UniProt P02554+P02550); test: Competitive binding affinity to pig brain tubulin vinblastine binding site at 0.1 to 100 uM after 1 hr by mass spectrophotometric analysis in presence of vinblastine
Method in brief: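 Porcine brain tubulin (1.0 mg/mL) in PIPES 80 mM, MgCl₂ 2 mM, EGTA 0.5 mM, pH 6.9, at 37 °C. […] Competitor was 0.1–100 μM for 1 h. Unbound ligand in the 30 kDa ultrafiltrate was measured by MS. Runs were in triplicate; IC50 came from a Hill fit.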

DU-145 [4] = test: Mitotoic arrest in human DU145 cells assessed as presence of micronucleated cells at 25 nM after 24 hrs by FITC and propidium iodide staining-based confocal laser microscopic analysis; format: functional, cell-based
Method in brief: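 DU145 cells grown on glass coverslips, exposed to 0.025 μM for 24 h, fixed in 4% paraformaldehyde, permeabilized in PBS with 10% FBS/0.1% Triton X-100, stained with FITC-conjugated anti-α-tubulin (DM1A, 1 h, 37 °C) and propidium iodide (1 μg/mL, 5 min), then imaged by confocal microscopy (60× objective, XYZ-sectioning); DMSO-treated cells as vehicle.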

[5] = Cytotoxicity against human NAMALWA cells after 96 hrs by trypan blue exclusion assay; format: functional; settings: NAMALVA; method in brief: as §2
NCI-H417 = test: Cytotoxicity against human NCI-N417 cells after 96 hrs by trypan blue exclusion assay; format: functional; settings: NCI-H417, 96 h
Method in brief: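 Cells grown in DMEM or RPMI with 10% FBS and 1 unit/mL penicillin-streptomycin, seeded in 12-well dishes at 2.5 ×10⁴ cells/mL/well. Compound added 24 h later at various concentrations. Viable cells counted by trypan blue exclusion from duplicate wells after 96 h. Value taken from dose-response curves of two independent experiments.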

MDCK [6] = test: Efflux ratio of permeability from basolateral to apical over apical to basolateral side in MDCK cells expressing MDR-1; settings: dog
Mus musculus [7] = test: Oral bioavailability in ICR mouse at 5 mg/kg by LC-MS/MS analysis; format: ADME, organism-based; settings: in vivo
Method in brief: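 Male ICR mice, 6–8 weeks old (N=3 per group), with a carotid artery cannula implanted one day before dosing. Dosed at 5 mg/kg in NMP:PEG300:water (1:4:5) as an IV bolus or by oral gavage. Blood drawn at 2–360 min; plasma protein-precipitated with acetonitrile containing internal standard, assayed by LC/MS/MS; noncompartmental analysis.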

DU-145 [8] = test: Cell cycle arrest in human DU145 cells assessed as accumulation at G2/M phase after 24 hrs by propidium iodide staining-based FACS flow cytometric analysis; format: functional
Method in brief: (§4)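 DU145 cells were plated at 1.0×10⁶ per dish in DMEM/10% FBS and treated 24 h later with increasing concentrations. After 24 h, attached and floating cells were pooled and fixed in ice-cold 70% ethanol for at least 24 h. Cells were stained with propidium iodide (50 μg/mL) plus RNase A for 30 min at 37 °C, then read on a FACScan with cell-cycle modelling.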

Liver [9] = test: Metabolic stability in rat liver S9 fraction assessed as compound remaining at 10 uM after 1 hr by LC-MS/MS analysis; format: ADME, subcellular; settings: s9, 1 h; method in brief: as §3
Tubulin (Homo sapiens) [10] = target: T1, Tubulin (Homo sapiens) (UniProt P68371+Q9H4B7+P0DPH7+P68366+Q13509+Q71U36+P04350+Q3ZCM7+P07437+P68363+Q9BQE3+Q6PEY2+Q13885+Q9BVA1+Q9BUF5); test: Inhibition of tubulin polymerization in human DU145 cells after 24 hrs by Western blotting analysis; format: cell-based; settings: DU-145
DU-145 [11] = test: Mitotoic arrest in human DU145 cells assessed as appearance of abnormal spindles at 25 nM after 24 hrs by FITC and propidium iodide staining-based confocal laser microscopic analysis; format: functional, cell-based
Method in brief: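 DU145 cells on glass coverslips were treated with 0.025 μM compound or DMSO for 24 h and fixed in 4% paraformaldehyde. After blocking and permeabilizing in PBS with 10% FBS and 0.1% Triton X-100, they were stained with FITC anti-α-tubulin (DM1A) for 1 h at 37 °C and with propidium iodide 1 μg/mL. Imaging was by confocal microscopy, 60× objective, as z-sections.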

[12] = Cytotoxicity against human Caco2 cells after 1 hr by Alamar Blue assay; format: cell-based; settings: Caco-2 cells, read-out: LD50
Tubulin (Homo sapiens) [13] = target: T1, Tubulin (Homo sapiens); test: Inhibition of tubulin polymerization in human DU145 cells at 10 to 50 nM pretreated with paclitaxel for 24 hrs followed by compound treatment for 4 hrs by Western blotting analysis; format: cell-based; settings: DU-145
Method in brief: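 DU145 cells were plated at 1.0×10⁴/well and treated for 24 h. Alternatively, cells were pretreated with paclitaxel for 24 h, then exposed to compound for 4 h. Cells were lysed in hypotonic buffer (1 mM MgCl₂, 2 mM EGTA, Tris pH 6.6, 0.5% NP40, protease inhibitors) and spun 10 min at 14,000 rpm. Pellet (polymerized) and supernatant (soluble) fractions were blotted for α-tubulin.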

DU-145 [14] = test: Cell cycle arrest in human DU145 cells assessed as accumulation at G2/M phase at 0.02 uM after 24 hrs by propidium iodide staining-based FACS flow cytometric analysis; format: functional; method in brief: as §4
MDCK [15] = test: Apparent permeability from apical to basolateral side in MDCK cells expressing MDR-1 at 10 uM after 90 mins by LC-MS/MS analysis; format: ADME, cell-based, Canis lupus familiaris; settings: dog, 1.5 h; method in brief: as §1

Q: Which results are given for COc1cc(OC)c(/C=C/S(=O)(=O)Nc2ccc(OC)c(N)c2)c(OC)c1?
A: Papp (MDCK [1]): 72 ×10⁻⁶ cm/s; GI50 (BT-474): 0.01 µM; Activity (Mus musculus [2]): Non-toxic; Stability (Liver [3]): 20%; Activity (Tubulin (Sus scrofa)): inactive; Activity (DU-145 [4]): Active; GI50 [5]: 0.008 µM; GI50 (NCI-H417): 0.004 µM; Ratio (MDCK [6]): 7.9; F (Mus musculus [7]): 34%; Activity (DU-145 [8]): Dose-dependent effect; Stability (Liver [9]): 33%; inhibition (Tubulin (Homo sapiens) [10]): Dose-dependent effect; Activity (DU-145 [11]): Active; CC50 at 1 h [12]: > 1000 µM; inhibition (Tubulin (Homo sapiens) [13]): Active; Activity (DU-145 [14]): Active; Papp (MDCK [15]): 9.1 ×10⁻⁶ cm/s

Source: ChEMBL document CHEMBL2396655, “Design, synthesis, and biological evaluation of (E)-N-aryl-2-arylethenesulfonamide analogues as potent and orally bioavailable microtubule-targeted anticancer agents” (J Med Chem, 2013)
